In ChEMBL document CHEMBL4402565, “α-Ketoamides as Broad-Spectrum Inhibitors of Coronavirus and Enterovirus Replication: Structure-Based Design, Synthesis, and Activity Assessment” (J Med Chem, 2020):

Columns and labels:
[1] = Therapeutic index, ratio of CC50 for human HuH7 cells expressing T7 RNA polymerase to EC50 for Middle East respiratory syndrome coronavirus infected in human HuH7 cells expressing T7 RNA polymerase; assay type: toxicity, cell-based; conditions: read-out: Ratio CC50/EC50
[2] = Therapeutic index, ratio of CC50 for monkey Vero cells to EC50 for Middle East respiratory syndrome coronavirus infected in monkey Vero cells; assay type: toxicity, cell-based; conditions: read-out: Ratio CC50/EC50
[3] = Cytotoxicity against human RD cells assessed as reduction in cell viability incubated for 3 days by MTS assay; assay type: cell-based
[4] = Inhibition of Enterovirus A71 protease 3C using DabcylKEALFQ-GPPQF-E(Edans)-NH2 as substrate incubated for 10 mins by fluorospectrometry
Summary of the method: (§1)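 FRET cleavage assay in 20 mM Tris-HCl, 100 mM NaCl, 1 mM EDTA, 1 mM DTT, pH 7.3. Final enzyme 2 μM for CVB3 3Cpro or 3 μM for EV-A71 3Cpro, preincubated with inhibitor (0–100 μM) for 10 min at 37 °C. Reaction started with 20 μM final Dabcyl-KEALFQ↓GPPQF-E(Edans)-NH₂. Edans dequenching read at ex 360/em 460 nm. Triplicate, mean ± SD.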

Human coronavirus 229E = test: Antiviral activity against Human coronavirus 229E infected in HuH7 cells expressing T7 RNA polymerase assessed as reduction in virus-induced cytopathic effect incubated for 48 hrs by Alamar blue based assay; assay type: functional, organism-based; conditions: Huh-7, 48 h
Enterovirus A71 [5] = test: Antiviral activity against Enterovirus A71 infected in RD cells assessed as reduction in virus-induced cytopathic effect incubated for 3 days by MTS assay; assay type: functional, organism-based; conditions: Enterovirus A, 72 h
Summary of the method: (§2)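 CPE reduction assay. RD (EV-A71) or HeLa Rh (EV-D68, HRV) cells seeded 24 h earlier in medium with 2% FCS; HRV2/HRV14 medium contained 30 mM MgCl₂. Serial compound dilutions added with virus. At 3 days post infection, 5% MTS added for 1 h at 37 °C and OD498 read. EC50 taken as 50% protection versus controls by logarithmic interpolation; morphology also checked microscopically.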

[6] = Therapeutic index, ratio of CC50 for monkey Vero E6 cells to EC50 for SARS coronavirus infected in monkey Vero E6 cells; assay type: toxicity, cell-based, Vero C1008; conditions: read-out: Ratio CC50/EC50
[7] = Cytotoxicity against human HuH7 cells expressing T7 RNA polymerase assessed as reduction in cell viability incubated for 2 days by non-radioactive cell proliferation assay; assay type: cell-based, Huh-7
SARS-CoV [8] = test: Antiviral activity against SARS coronavirus infected in HuH7 cells expressing T7 RNA polymerase assessed as reduction in viral RNA replication incubated for 24 hrs by luciferase reporter gene assay; assay type: functional, organism-based; conditions: Severe acute respiratory syndrome-related coronavirus, Huh-7, 24 h
Summary of the method: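 SARS-CoV replicon (DNA-launched, Renilla luciferase reporter) was transfected into Huh-T7 cells at 80–90% confluency. Compound at 0, 1.25, 2.5, 5, 10, 20 or 40 µM in growth medium was added after transfection. At 24 h, cells were lysed and luciferase activity measured. Runs were in triplicate or quadruplicate, reported as mean ± SD.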

[9] = Therapeutic index, ratio of CC50 for human HuH7 cells expressing T7 RNA polymerase to EC50 for Human coronavirus 229E infected in human HuH7 cells expressing T7 RNA polymerase; assay type: toxicity, cell-based; conditions: read-out: Ratio CC50/EC50
Summary of the method: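 Huh7 cells were infected with HCoV-229E at […] for 1.5 h at 37 °C and washed. Complete DMEM containing inhibitor (0–40 µM) was added. […] CC50 came from a parallel AlamarBlue viability assay normalised to no-inhibitor and 1% Triton X-100 controls. Therapeutic index = CC50/EC50.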

[10] = Cytotoxicity against human HeLa Rh cells assessed as reduction in cell viability incubated for 3 days by MTS assay; assay type: cell-based
rhinovirus B14 = test: Antiviral activity against Human rhinovirus 14 infected in HeLa Rh cells assessed as reduction in virus-induced cytopathic effect incubated for 3 days by MTS assay; assay type: functional, organism-based; conditions: Rhinovirus B, 72 h; summary of the method: as §2
[11] = Inhibition of […] protease 3C using DabcylKEALFQ-GPPQF-E(Edans)-NH2 as substrate incubated for 10 mins by fluorospectrometry; design: species or system Coxsackievirus; summary of the method: as §1
SARS-CoV [12] = test: Antiviral activity against SARS coronavirus infected in Vero E6 cells assessed as reduction in virus-induced cytopathic effect incubated for 2 days by non-radioactive cell proliferation assay; assay type: functional, organism-based; conditions: Severe acute respiratory syndrome-related coronavirus, Vero C1008, 48 h
[13] = Therapeutic index, ratio of CC50 for human HeLa Rh cells to EC50 for Human rhinovirus 2 infected in human HeLa Rh cells; assay type: toxicity, cell-based; conditions: read-out: Ratio CC50/EC50
[14] = Antiviral activity against […] infected in HuH7 cells expressing T7 RNA polymerase assessed as reduction in virus-induced cytopathic effect incubated for 2 days by non-radioactive cell proliferation assay; assay type: functional, organism-based; conditions: B3, Huh-7, 48 h
[15] = test system: Middle East respiratory syndrome-related coronavirus; test: Antiviral activity against Middle East respiratory syndrome coronavirus infected in Vero cells assessed as reduction in virus-induced cytopathic effect incubated for 3 days by non-radioactive cell proliferation assay; assay type: functional, organism-based; conditions: 72 h
[16] = Inhibition of SARS coronavirus M protease using Dabcyl-KTSAVLQ-SGFRKM-E(Edans)-NH2 as substrate incubated for 10 mins by fluorospectrometry; design: species or system Severe acute respiratory syndrome-related coronavirus
Summary of the method: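 FRET cleavage assay with 0.5 µM recombinant SARS-CoV Mpro (authentic termini) in 20 mM Tris-HCl, 100 mM NaCl, 1 mM EDTA, 1 mM DTT, pH 7.3. Enzyme was preincubated with inhibitor (0–100 µM) for 10 min at 37 °C, then 20 µM final substrate was added. Fluorescence was read at ex 360/em 460 nm. Triplicate, mean ± SD; IC50 from curve fitting.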

[17] = Therapeutic index, ratio of CC50 for human HuH7 cells expressing T7 RNA polymerase to EC50 for […] infected in human HuH7 cells expressing T7 RNA polymerase; assay type: toxicity, cell-based; conditions: read-out: Ratio CC50/EC50
rhinovirus A2 = test: Antiviral activity against Human rhinovirus 2 infected in HeLa Rh cells assessed as reduction in virus-induced cytopathic effect incubated for 3 days by MTS assay; assay type: functional, organism-based; conditions: Rhinovirus A, 72 h; summary of the method: as §2
[18] = test system: Middle East respiratory syndrome-related coronavirus; test: Antiviral activity against Middle East respiratory syndrome coronavirus infected in HuH7 cells expressing T7 RNA polymerase assessed as reduction in virus-induced cytopathic effect incubated for 2 days by non-radioactive cell proliferation assay; assay type: functional, organism-based; conditions: Huh-7, 48 h
[19] = Inhibition of human coronavirus NL63 M protease using Dabcyl-KTSAVLQ-SGFRKM-E(Edans)-NH2 as substrate incubated for 10 mins by fluorospectrometry
Summary of the method: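 0.5 μM final HCoV-NL63 Mpro preincubated 10 min at 37 °C with inhibitor (0–100 μM) in pH 7.3 Tris buffer (100 mM NaCl, 1 mM EDTA, 1 mM DTT). Cleavage of 20 μM Dabcyl-KTSAVLQ↓SGFRKM-E(Edans)-NH₂ followed by fluorescence at 460 nm with 360 nm excitation. IC50 from triplicate measurements, mean ± SD.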

[20] = Therapeutic index, ratio of CC50 for human RD cells to EC50 for Enterovirus A71 infected in human RD cells; assay type: toxicity, cell-based; conditions: read-out: Ratio CC50/EC50
Summary of the method: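 RD cells were seeded 24 h ahead in 2% FCS medium, then given compound serial dilutions plus EV-A71 (BRCR) inoculum. After 3 days, MTS was added for 1 h at 37 °C and OD498 read. EC50 was interpolated as the concentration giving 50% protection from CPE. CC50 was measured on uninfected host cells by viability or cytotoxicity kits. Index = CC50/EC50.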

[21] = Therapeutic index, ratio of CC50 for human HeLa Rh cells to EC50 for Enterovirus D68 infected in human HeLa Rh cells; assay type: toxicity, cell-based; conditions: read-out: Ratio CC50/EC50
[22] = Antiviral activity against […] infected in HuH7 cells expressing T7 RNA polymerase assessed as reduction in viral RNA replication incubated for 24 hrs by luciferase reporter gene assay; assay type: functional, organism-based; conditions: B3, Huh-7, 24 h
Summary of the method: (§3)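 Huh-T7 cells (DMEM, 2 mM glutamine, penicillin/streptomycin, 10% FCS growth or 2% maintenance, G-418 400 μg·mL⁻¹) transfected with enteroviral replicon. Compound added in growth medium at 40 μM for screening or 0, 1.25, 2.5, 5, 10, 20, 40 μM for EC50. After 24 h, cells lysed and luciferase activity read. Triplicate or quadruplicate, mean ± SD.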

enterovirus D68 = test: Antiviral activity against Enterovirus D68 infected in HeLa Rh cells assessed as reduction in virus-induced cytopathic effect incubated for 3 days by MTS assay; assay type: functional, organism-based; conditions: Enterovirus D, 72 h; summary of the method: as §2
[23] = Therapeutic index, ratio of CC50 for human HeLa Rh cells to EC50 for Human rhinovirus 14 infected in human HeLa Rh cells; assay type: toxicity, cell-based; conditions: read-out: Ratio CC50/EC50
Enterovirus A71 [24] = test: Antiviral activity against Enterovirus A71 infected in HuH7 cells expressing T7 RNA polymerase assessed as reduction in viral RNA replication incubated for 24 hrs by luciferase reporter gene assay; assay type: functional, organism-based; conditions: Enterovirus A, Huh-7, 24 h; summary of the method: as §3

Row | Compound | CC50 at 72 h [3] [µM] | IC50 [4] [µM] | EC50 (Human coronavirus 229E) [µM] | EC50 (Enterovirus A71 [5]) [µM] | CC50 at 48 h [7] [µM] | EC50 (SARS-CoV [8]) [µM] | CC50 at 72 h [10] [µM] | EC50 (rhinovirus B14) [µM] | IC50 [11] [µM] | EC50 (SARS-CoV [12]) [µM] | selectivity ratio [13] | EC50 [14] [µM] | EC50 [15] [µM] | IC50 [16] [µM] | EC50 (rhinovirus A2) [µM] | EC50 [18] [µM] | IC50 [19] [µM] | selectivity ratio [21] | EC50 [22] [µM] | EC50 (enterovirus D68) [µM] | also measured
1 | O=C(/C=C/c1ccccc1)N[C@@H](Cc1ccccc1)C(=O)N[C@@H](C[C@@H]1CCNC1=O)C(=O)C(=O)NCc1ccccc1 | 97 | 1.22 | 11.8 | 9.8 | > 265 | 2 | 35.5 | 4.3 | 6.56 | 5.8 | > 15 | 14 | 13.4 | 1.95 | 5.6 | 0.0048 | > 50 | > 10 | 4.5 | 0.48 | selectivity ratio [1]: > 10; selectivity ratio [2]: > 10; selectivity ratio [6]: > 10; selectivity ratio [9]: > 10; selectivity ratio [17]: > 10; selectivity ratio [20]: > 10; selectivity ratio [23]: > 15; EC50 (Enterovirus A71 [24]): 4.5 µM
2 | O=C(/C=C/c1ccccc1)N[C@@H](CC1CCCCC1)C(=O)N[C@@H](C[C@@H]1CCNC1=O)C(=O)C(=O)NCc1ccccc1 | 17.3 | 1.69 | 1.8 | 3.7 | 43 | 1.4 | 10.9 | 0.7 | 0.95 | 2.1 | > 15 | 2.77 | 5 | 0.71 | 0.64 | 0.0004 | 12.3 | > 15 | 2.35 | 0.48 | selectivity ratio [23]: > 15; EC50 (Enterovirus A71 [24]): 6.95 µM
